ChEMBL document CHEMBL1131833, “Synthesis and cytotoxic activity of N-(2-pyridylsulfenyl)urea derivatives. A new class of potential antineoplastic agents” (Bioorg Med Chem Lett, 1999)

Experiments:
Assay type in all cases: functional, cell-based
MEL-AC cell line = experiment: Cytotoxicity against MEL-AC melanoma cell line; conditions: Homo sapiens
In short: (§1)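 Growth inhibition read by cell counting after 3 days of continuous exposure to 100, 10, 1, 0.1 or 0.01 µM compound. Parallel cultures counted daily to confirm exponential growth. IC50 from the counts; where inhibition stayed low across the range, reported as > highest tested concentration.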

Homo sapiens = species on record: Homo sapiens; experiment: Cytotoxicity against normal PMBC cells in clonogenic assay
In short: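 Human peripheral blood mononuclear cells at 2.0-2.5 ×10^6 cells/mL in Iscove's medium. Clonogenic methylcellulose culture (0.9% final) with 30% fetal calf serum, 10% PHA-LCM and 6 U recombinant human erythropoietin plus compound, 14 days at 37°C. Colonies counted; at least 3 independent experiments, each in triplicate, per compound and concentration.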

HT-29 = experiment: Cytotoxicity against HT-29 colon carcinoma cell line; conditions: Homo sapiens; in short: as §1
K562 = experiment: Cytotoxicity against K-562 myelocytic leukemia cell line; conditions: Homo sapiens; in short: as §1
CCRF-CEM = experiment: Cytotoxicity against CCRF-CEM lymphocytic leukemia cell line; conditions: Homo sapiens; in short: as §1
Calu-1 = experiment: Cytotoxicity against HTB-54 lung carcinoma cell line; conditions: Homo sapiens; in short: as §1

CCOC(=O)c1cccnc1SNC(=O)Nc1ncccn1
IC50 (MEL-AC cell line): 34 µM | IC50 (Homo sapiens): 13.6 µM | IC50 (HT-29): 4.8 µM | IC50 (K562): 1 µM | IC50 (CCRF-CEM): 15 µM | IC50 (Calu-1): 1.8 µM

CCOC(=O)c1cccnc1S(=O)(=O)NC(=O)Nc1ccc(Cl)cc1
IC50 (MEL-AC cell line): > 100 µM | IC50 (HT-29): > 100 µM | IC50 (K562): 14 µM | IC50 (CCRF-CEM): 4.3 µM | IC50 (Calu-1): > 100 µM

CCOC(=O)c1cccnc1S(=O)(=O)NC(=O)Nc1ncccn1
IC50 (MEL-AC cell line): 1.2 µM | IC50 (HT-29): > 100 µM | IC50 (K562): 53 µM | IC50 (CCRF-CEM): 3.5 µM | IC50 (Calu-1): 1.6 µM

CCOC(=O)c1cccnc1SNC(=O)Nc1nc(OC)cc(OC)n1
IC50 (MEL-AC cell line): 43 µM | IC50 (HT-29): 96 µM | IC50 (K562): 43 µM | IC50 (CCRF-CEM): 0.7 µM | IC50 (Calu-1): 74 µM

CCOC(=O)c1cc([N+](=O)[O-])cnc1SNC(=O)Nc1ncccn1
IC50 (MEL-AC cell line): 0.2 µM | IC50 (HT-29): > 100 µM | IC50 (K562): 0.2 µM | IC50 (CCRF-CEM): 1.5 µM | IC50 (Calu-1): 14 µM

COc1cccc2c1C(=O)c1c(O)c3c(c(O)c1C2=O)C[C@@](O)(C(=O)CO)C[C@@H]3O[C@H]1C[C@H](N)[C@H](O)[C@H](C)O1 [DOXORUBICIN]
IC50 (MEL-AC cell line): 1.2 µM | IC50 (Homo sapiens): 39.4 µM | IC50 (HT-29): 0.7 µM | IC50 (K562): 1 µM | IC50 (Calu-1): 1.1 µM
